Measurements pooled from the literature.
Lines come from different studies, so protocols differ.
Target: Serine/threonine-protein kinase MARK2 (MARK2, Homo sapiens, UniProt Q7KZI7)

SMILES	test	system	conditions	measurement	value
Nc1ncnc2occ(-c3ccc(NC(=O)Nc4cc(C(F)(F)F)ccc4F)cc3)c12	cell-free assay, inhibitor		20 µM	remaining signal	22%
CNC(=O)c1cc(Oc2ccc(NC(=O)Nc3ccc(Cl)c(C(F)(F)F)c3)cc2)ccn1	enzyme activity, inhibitor		10 µM	inhibition	26%
Cc1noc([C@H]2C[C@@H](c3ccc(C(F)(F)F)cc3)CN(C(=O)N3CCS(=O)(=O)C3)C2)n1	cell-free assay, competition with immobilised ligand		1 µM	remaining binding	100%
CC/C(=N\NC(=O)NCc1cccc(O)c1)c1ccc(O)c(C)c1O	enzyme activity, inhibitor		0.1 µM	inhibition	-5.8%
NS(=O)(=O)c1ccc(CNc2nc(Nc3cccc(NC(=O)N4CCCC4)c3)ncc2C2CC2)cc1	enzyme activity, inhibitor, radiometric		1 µM	remaining activity	93%
O=C(N[C@H]1CCCCC/C=C\C2C[C@@]2(C(=O)O)NC(=O)[C@@H]2C[C@@H](Oc3ccncc3)CN2C1=O)OC1CCCC1 (some centres unmarked)	binding, competition with immobilised ligand		1 µM	remaining binding	81%
O=C(NCCCNc1nc(Nc2cccc(CN3CCOCC3)c2)ncc1C1CC1)C1CCC1	enzyme activity, inhibitor, radiometric		1 µM	remaining activity	4%
CO[C@H]1CC[C@H](CNc2ccc(S(=O)(=O)NC(=O)c3ccc(N4CCN(CC5=C(c6ccc(Cl)cc6)CC(C)(C)CC5)CC4)cc3Oc3cnc4[nH]ccc4c3)cc2[N+](=O)[O-])CC1	cell-free assay, competition with immobilised ligand		1 µM	remaining binding	100%
COc1cc2ncnc(Nc3ccc(Oc4ccccc4)cc3C)c2cc1OC	enzyme activity, inhibitor		1 µM	inhibition	7%
FC(F)c1nc2ccccc2n1-c1nc(N2CCOCC2)nc(N2CCOCC2)n1	enzyme activity, inhibitor		10 µM	remaining activity	87%
CCCCNc1ncc2c(-c3ccc(F)cc3)nn(C[C@H]3CC[C@H](N)CC3)c2n1	target engagement in cells, inhibitor, chemoproteomics		20 mM	inhibition	18%
COc1cc(/C=C/C(=O)CC(=O)/C=C/c2ccc(O)c(OC)c2)ccc1O	enzyme activity, inhibitor		1 µM	activity vs control	78%
c1cc(CN2CCOCC2)cc(Nc2nccc(NCCc3cnc[nH]3)n2)c1	enzyme activity, inhibitor, radiometric		1 µM	remaining activity	93%
COc1cc(Nc2cnc(C#N)c(O[C@H](C)CN(C)C)n2)ncc1-c1cnn(C)c1	enzyme activity, inhibitor, radiometric		10 µM	remaining activity	57%
FC(F)(F)Oc1cccc(-c2cnc3ccc(-c4ccncc4)nn23)c1	enzyme activity, inhibitor, radiometric		1 µM	activity vs control	106%
Cc1ccc(C(=O)NCc2ccsc2)cc1C#Cc1cn(C(C)C)c2ncnc(N)c12	enzyme activity, inhibitor		1 µM	activity vs control	99%

SMILES	test	system	conditions	measurement	value
CS(=O)(=O)c1cc(C2(NC(=O)c3cncc4c3cnn4-c3ccc(F)cc3)CC2)ccn1	cell-free assay, competition with immobilised ligand		1 µM	remaining binding	100%
O=C(NCCCNc1ccnc(Nc2cccc(NC(=O)N3CCCC3)c2)n1)C1CCC1	enzyme activity, inhibitor, radiometric		1 µM	remaining activity	82%
Cc1c(C(=O)O)cc(-c2ccc(C3CCNCC3)cc2)c2ccc(-c3ccc(C(F)(F)F)cc3)cc12	binding, competition with immobilised ligand		1 µM	remaining binding	100%
C[C@@H]1CCN(C(=O)CC#N)C[C@@H]1N(C)c1ncnc2[nH]ccc12	cell-free assay, inhibitor		0.5 µM	remaining signal	91.8%
CC(=O)Nc1c(C(C)=O)c(=O)n(C)c2nc(-c3ccc(Cl)cc3Cl)c(-c3ccc(Cl)cc3)cc12	cell-free assay, competition with immobilised ligand		1 µM	remaining binding	100%
CN(C)C1CCN(CC#Cc2nn(C3CCCC3)c3nc(NCc4ccccc4)ncc23)C1 (centres unmarked)	enzyme activity, inhibitor, FRET		10 µM	inhibition	16%
Cc1nn(CC(F)(F)F)cc1Nc1nccc(NCCc2cnc[nH]2)n1	enzyme activity, inhibitor, radiometric		1 µM	remaining activity	104%
O=C1NC(=O)c2cc(Nc3ccc(F)cc3)c(Nc3ccc(F)cc3)cc21	cell-free assay		0.5 µM	remaining signal	98.2%
Cc1nn(CC(F)(F)F)cc1Nc1ncc(Br)c(NCCc2cnc[nH]2)n1	enzyme activity, inhibitor, radiometric		1 µM	remaining activity	55%
CNc1cccc2cc(C(=O)Nc3ccc(C(=O)O)cc3)c(=O)[nH]c12	enzyme activity, inhibitor		10 µM	inhibition	-5.3%
Cc1nn(CC(F)(F)F)cc1Nc1nccc(NCCCNC(=O)C2CCC2)n1	enzyme activity, inhibitor, radiometric		1 µM	remaining activity	103%
Cc1c(NC(=O)c2cc(C(N)=O)nc3cc(F)ccc23)c(C(F)(F)F)nn1Cc1ccc(C#N)cc1	cell-free assay, competition with immobilised ligand		1 µM	remaining binding	97%
O=C(NCCCNc1nc(Nc2cccc(NC(=O)N3CCCC3)c2)ncc1I)c1cccs1	enzyme activity, inhibitor, radiometric		1 µM	remaining activity	3%
Cc1ccc(Nc2nccc(N(C)c3ccc4c(C)n(C)nc4c3)n2)cc1S(N)(=O)=O	enzyme activity, inhibitor		0.3 µM	inhibition	27%
Cc1cc(-n2nc(Cc3cc(F)cc(C(F)(F)F)c3)nc2C)ccc1C(N)=O	cell-free assay, competition with immobilised ligand		1 µM	remaining binding	89%
CCN1CCN(Cc2ccc(NC(=O)c3ccc(C)c(Oc4ccnc5[nH]ccc45)c3)cc2C(F)(F)F)CC1	target engagement in cells, inhibitor, chemoproteomics	Huh-7	1 µM	inhibition	-10.4%
